Measured values reported in ChEMBL document CHEMBL3393037, “Design, synthesis, and biological evaluation of aminothiazole derivatives against the fungal pathogens Histoplasma capsulatum and Cryptococcus neoformans” (Bioorg Med Chem, 2015).
Converted amounts (≈) assume the structure as drawn.

How the values were obtained:
[1] = Antifungal activity against Histoplasma capsulatum G217B ATCC 26032 assessed as inhibition of visible growth after 5 days; format: functional
Outline: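 Wild-type G217B yeasts kept in HMM at 37 °C under 5% CO2. Wells held 2×10^5 yeasts (hemocytometer count) with a two-fold dilution series from 40 to 0.078 µM, at 1% DMSO in the top dilution. Plates were agitated twice daily and growth followed by A595 over 5 days. MIC is the lowest concentration with no visible growth on visual inspection of the plates.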

Cryptococcus neoformans = experiment: Antifungal activity against Cryptococcus neoformans MATalpha serotype A strain H99 assessed as inhibition of visible growth after 5 days; format: functional; conditions: MATalpha serotype A strain H99, 120 h
[2] = Selectivity index, ratio of MIC50 for human HepG2 cells to MIC50 for Histoplasma capsulatum strain G217B ATCC 26032
[3] = Cytotoxicity against human HepG2 cells after 72 hrs by crystal violet staining method; format: cell-based; conditions: for CC50 at 72 h: read-out: MIC50
Outline: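 HepG2 cells in MEM with 10% FBS and 2 mM L-glutamine were seeded at 1×10^4 per well and left to adhere overnight. Compound was added at 0.3 to 80 µM for 72 h. Cells were fixed in 3% paraformaldehyde, stained with 0.1% crystal violet, and the dye taken up in 10% acetic acid and read at A590. Values were normalised to DMSO-matched controls, in triplicate.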

| SMILES | MIC [1] | MIC50 [1] | MIC (Cryptococcus neoformans) | MIC50 (Cryptococcus neoformans) | Ratio [2] | CC50 at 72 h [3] | MCC at 72 h ([3]; read-out: MIC) |
| --- | --- | --- | --- | --- | --- | --- | --- |
| CC(C)(C)OC(=O)Nc1ncc(C(O)c2ccccc2)s1 (stereo not given) | > 20 µM | > 10 µM | – | – | – | – | – |
| O=C(CCC1CCCCC1)Nc1ncc(CCc2ccccc2)s1 | 2.5 µM (≈ 0.856 µg/mL) | 0.7 µM (≈ 0.24 µg/mL) | > 20 µM | > 10 µM | >50 | > 40 µM | – |
| O=C(CCC1CCCCC1)Nc1ncc(Cc2ccc(F)cc2)s1 | > 20 µM | > 10 µM | – | – | – | – | – |
| O=C(CCC1CCCCC1)Nc1ncc(-c2ccccc2)s1 | > 20 µM | > 10 µM | – | – | – | – | – |
| O=C(Nc1ncc(Cc2ccccc2)s1)C1CCCC1 | 5 µM (≈ 1.43 µg/mL) | 1.6 µM (≈ 0.458 µg/mL) | 10 µM (≈ 2.86 µg/mL) | 3.6 µM (≈ 1.03 µg/mL) | >24 | > 40 µM | – |
| CN1CCC(C(=O)Nc2ncc(Cc3ccccc3)s2)CC1 | > 20 µM | > 10 µM | – | – | – | – | – |
| O=C(Nc1ncc(CC2CCCCC2)s1)C12CC3CC(CC(C3)C1)C2 | > 20 µM | > 10 µM | – | – | – | – | – |
| CC(C)C(=O)Nc1ncc(Cc2cccc3ccccc23)s1 | 2.5 µM (≈ 0.776 µg/mL) | 1.5 µM (≈ 0.466 µg/mL) | > 20 µM | > 10 µM | – | – | – |
| O=C(Nc1ncc(Cc2cccc3ccccc23)s1)c1ccccc1 | > 20 µM | > 10 µM | – | – | – | – | – |
| O=C(CCC1CCCCC1)Nc1ncc(CC2CCCCC2)s1 | 5 µM (≈ 1.67 µg/mL) | 0.8 µM (≈ 0.268 µg/mL) | > 20 µM | 9.6 µM (≈ 3.21 µg/mL) | – | – | – |
| O=C(CC1CCCCC1)Nc1ncc(Cc2ccccc2)s1 | 2.5 µM (≈ 0.786 µg/mL) | 0.7 µM (≈ 0.22 µg/mL) | > 20 µM | > 10 µM | >44 | > 40 µM | – |
| O=C(Nc1ncc(Cc2ccc3ccccc3c2)s1)C12CC3CC(CC(C3)C1)C2 | > 20 µM | > 10 µM | – | – | – | – | – |
| O=C(Nc1ncc(Cc2ccc(F)cc2)s1)C1CCCC1 | 20 µM (≈ 6.09 µg/mL) | 5.2 µM (≈ 1.58 µg/mL) | – | – | – | – | – |
| O=C(Nc1ncc(Cc2ccccc2)s1)C1CCCCC1 | 5 µM (≈ 1.5 µg/mL) | 1.6 µM (≈ 0.481 µg/mL) | 5 µM (≈ 1.5 µg/mL) | 1.3 µM (≈ 0.391 µg/mL) | >21 | > 40 µM | – |
| O=C(Nc1ncc(Cc2ccccc2)s1)c1ccccc1 | > 20 µM | > 10 µM | – | – | – | – | – |
| CN(C(=O)CCC1CCCCC1)c1ncc(Cc2ccccc2)s1 | > 20 µM | > 10 µM | – | – | – | – | – |
| O=C(Nc1nc(-c2ccccc2)cs1)C1CCCC1 | > 20 µM | > 10 µM | – | – | – | – | – |

| SMILES | MIC [1] | MIC50 [1] | MIC (Cryptococcus neoformans) | MIC50 (Cryptococcus neoformans) | Ratio [2] | CC50 at 72 h [3] | MCC at 72 h ([3]; read-out: MIC) |
| --- | --- | --- | --- | --- | --- | --- | --- |
| O=C(CCC1CCCCC1)Nc1ncc(Cc2ccccc2)s1 | 1.3 µM (≈ 0.427 µg/mL) | 0.7 µM (≈ 0.23 µg/mL) | > 20 µM | > 10 µM | >44 | > 40 µM | – |
| O=C(Nc1ncc(CCc2ccccc2)s1)C1CCCC1 | 2.5 µM (≈ 0.751 µg/mL) | 0.9 µM (≈ 0.27 µg/mL) | 5 µM (≈ 1.5 µg/mL) | 2.7 µM (≈ 0.811 µg/mL) | – | – | – |
| O=C(CCC1CCCCC1)Nc1nc(C23CC4CC(CC(C4)C2)C3)cs1 | 20 µM (≈ 7.45 µg/mL) | 5.2 µM (≈ 1.94 µg/mL) | – | – | – | – | – |
| O=C(Nc1ncc(Cc2ccccc2)s1)N1CCCCC1 | > 20 µM | > 10 µM | – | – | – | – | – |
| O=C(CCC1CCCCC1)Nc1ncc(Cc2cccc3ccccc23)s1 | 1.3 µM (≈ 0.492 µg/mL) | 0.4 µM (≈ 0.151 µg/mL) | > 20 µM | > 10 µM | >100 | > 40 µM | – |
| O=C(Nc1ncc(Cc2ccccc2)s1)N1CCCC1 | > 20 µM | > 10 µM | – | – | – | – | – |
| O=C(CC1CCCCC1)Nc1ncc(CC2CCCCC2)s1 | > 20 µM | > 10 µM | – | – | – | – | – |
| NC(=O)c1cc(-c2ccccc2)sc1NC(=O)c1ccc2c(c1)OCCO2 | – | 2.5 µM (≈ 0.951 µg/mL) | – | – | – | – | 10 µM |
| O=C(Nc1ncc(CC2CCCCC2)s1)c1ccccc1 | 10 µM (≈ 3 µg/mL) | 4.6 µM (≈ 1.38 µg/mL) | – | – | – | – | – |
| O=C(Nc1ncc(Cc2ccccc2)s1)N1CCOCC1 | > 20 µM | > 10 µM | – | – | – | – | – |
| O=C(Nc1ncc(Cc2ccccc2)s1)C1COc2ccccc2C1 (stereo not given) | > 20 µM | > 10 µM | – | – | – | – | – |
| O=C(CCC1CCCCC1)Nc1nc(-c2ccccc2)cs1 | > 20 µM | > 10 µM | – | – | – | – | – |
| O=C(Nc1ncc(-c2ccccc2)s1)C1CCCC1 | > 20 µM | > 10 µM | – | – | – | – | – |
| O=C(Nc1ncc(Cc2ccc(F)cc2)s1)C1CCCCC1 | 20 µM (≈ 6.37 µg/mL) | 4.4 µM (≈ 1.4 µg/mL) | – | – | – | – | – |
| O=C(Nc1ncc(Cc2cccc3ccccc23)s1)C(F)(F)F | > 20 µM | > 10 µM | – | – | – | – | – |
| O=C(CCC1CCCCC1)Nc1ncc(Cc2cccc(Cl)c2)s1 | 2.5 µM (≈ 0.907 µg/mL) | 1.1 µM (≈ 0.399 µg/mL) | > 20 µM | > 10 µM | 65 | 39 µM | – |
